Measured values taken from PMC3773863 (Bioorganic & medicinal chemistry letters, 2013).
Blank lines part the entries; values can stand above or below the compound they belong to.

Assays:
[1] = target: pure porcine brain tubulin proteins (Sus scrofa, UniProt P02550+P02554); assay: In vitro tubulin polymerization assay; format: biochemical; conditions: GPEM buffer, 37 °C, absorbance 340 nm
[2] = tested on: α-tubulin and β-tubulin in NCI-H522 cells; assay: In vivo tubulin assembly assay; format: cell-based, human; conditions: 24 h, 6h 10, 30, 100 nM, vincristine and paclitaxel 100 nM
[3] = tested on: MDA-MB-435 melanoma cells; assay: NCI in vitro human tumor cell screen, MDA-MB-435; format: cell-based
[4] = tested on: M14 melanoma cells; assay: NCI in vitro human tumor cell screen, M14; format: cell-based
Method in brief: (§1)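 NCI-60 panel screen. GI50 is the log concentration that […]. TGI is the log concentration giving total growth inhibition. LC50 is the log concentration needed to kill 50% of the test population.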

[5] = tested on: NCI-H522 cells; assay: MTT anti-proliferation assay, NCI-H522; format: cell-based, human; conditions: read-out: IC50 proliferation of NCI-H522 cells, 48 h incubation
Method in brief: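 NCI-H522 cells in log-phase growth were exposed at 37 °C to test compound or DMSO vehicle in complete medium for 48 h. They were then given MTT (1 mg/mL in 1X PBS) for 2 h at 37 °C. Absorbance was read at 570 nm and corrected at 630 nm.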

[6] = tested on: Colo205 colon cancer cells; assay: NCI in vitro human tumor cell screen, Colo205; format: cell-based
Method in brief: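 NCI-60 panel screen. GI50 is the log concentration that […]. TGI is the log concentration giving total growth inhibition.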

[7] = tested on: SF-295 CNS cancer cells; assay: NCI in vitro human tumor cell screen, SF-295; format: cell-based
Method in brief: as §1

[8] = tested on: MDA-MB-468 breast cancer cells; assay: NCI in vitro human tumor cell screen, MDA-MB-468; format: cell-based
Method in brief: as §1

[9] = tested on: NCI-H522 non-small cell lung cancer cells; assay: NCI in vitro human tumor cell screen, NCI-H522; format: cell-based
[10] = tested on: RXF 393 renal cancer cells; assay: NCI in vitro human tumor cell screen, RXF 393; format: cell-based
Method in brief: as §1

[11] = tested on: SK-OV-3 ovarian cancer cells; assay: NCI in vitro human tumor cell screen, SK-OV-3; format: cell-based
Method in brief: as §1

[12] = tested on: OVCAR-3 ovarian cancer cells; assay: NCI in vitro human tumor cell screen, OVCAR-3; format: cell-based
Method in brief: as §1

[13] = tested on: NCI/ADR-RES ovarian cancer cells; assay: NCI in vitro human tumor cell screen, NCI/ADR-RES; format: cell-based
Method in brief: as §1

[14] = tested on: SK-MEL-5 melanoma cells; assay: NCI in vitro human tumor cell screen, SK-MEL-5; format: cell-based
Method in brief: as §1

[15] = tested on: SR leukemia cells; assay: NCI in vitro human tumor cell screen, SR; format: cell-based
[16] = tested on: DU-145 prostate cancer cells; assay: NCI in vitro human tumor cell screen, DU-145; format: cell-based
Method in brief: as §1

Chain of pure porcine brain tubulin proteins (P02550 whole entry): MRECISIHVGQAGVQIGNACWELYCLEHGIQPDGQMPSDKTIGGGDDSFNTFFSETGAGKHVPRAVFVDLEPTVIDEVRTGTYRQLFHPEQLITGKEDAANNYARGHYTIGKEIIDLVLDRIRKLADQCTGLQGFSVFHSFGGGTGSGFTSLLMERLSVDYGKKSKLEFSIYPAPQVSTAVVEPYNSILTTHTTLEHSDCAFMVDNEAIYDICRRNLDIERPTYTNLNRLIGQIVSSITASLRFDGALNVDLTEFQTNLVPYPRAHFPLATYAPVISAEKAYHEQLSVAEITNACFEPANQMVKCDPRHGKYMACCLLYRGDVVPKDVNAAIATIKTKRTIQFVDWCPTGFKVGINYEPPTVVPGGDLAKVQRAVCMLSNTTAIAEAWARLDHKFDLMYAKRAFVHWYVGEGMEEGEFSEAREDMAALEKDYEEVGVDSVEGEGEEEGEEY
Chain of pure porcine brain tubulin proteins (P02554 whole entry): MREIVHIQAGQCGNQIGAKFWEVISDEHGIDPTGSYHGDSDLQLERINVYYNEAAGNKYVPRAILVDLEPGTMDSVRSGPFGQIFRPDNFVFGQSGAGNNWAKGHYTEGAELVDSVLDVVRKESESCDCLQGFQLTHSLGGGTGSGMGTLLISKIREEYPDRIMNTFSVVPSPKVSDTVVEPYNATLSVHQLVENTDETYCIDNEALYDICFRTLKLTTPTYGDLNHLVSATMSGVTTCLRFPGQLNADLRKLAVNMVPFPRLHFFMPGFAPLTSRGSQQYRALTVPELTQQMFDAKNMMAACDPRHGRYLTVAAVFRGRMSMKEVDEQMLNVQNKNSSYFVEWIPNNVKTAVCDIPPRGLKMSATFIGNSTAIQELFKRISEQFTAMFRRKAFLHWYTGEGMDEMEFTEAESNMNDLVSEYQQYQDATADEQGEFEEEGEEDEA

effect on tubulin polymerization [1]: inhibited tubulin polymerization
Compound: CC[C@]1(O)C[C@@H]2CN(CCc3c([nH]c4ccccc34)[C@@](C(=O)OC)(c3cc4c(cc3OC)N(C)[C@H]3[C@@](O)(C(=O)OC)[C@H](OC(C)=O)[C@]5(CC)C=CCN6CC[C@]43[C@@H]65)C2)C1 [vinblastine]

effect on tubulin polymerization [1]: inhibited tubulin polymerization
Compound: CC[C@]1(O)C[C@H]2CN(CCc3c([nH]c4ccccc34)[C@@](C(=O)OC)(c3cc4c(cc3OC)N(C=O)[C@H]3[C@@](O)(C(=O)OC)[C@H](OC(C)=O)[C@]5(CC)C=CCN6CC[C@]43[C@@H]65)C2)C1 [vincristine]

Compound: CC(=O)O[C@H]1C(=O)[C@@]2(C)[C@H]([C@H](OC(=O)c3ccccc3)[C@]3(O)C[C@H](OC(=O)[C@H](O)[C@@H](NC(=O)c4ccccc4)c4ccccc4)C(C)=C1C3(C)C)[C@]1(OC(C)=O)CO[C@@H]1C[C@@H]2O [paclitaxel]
effect on α-tubulin and β-tubulin in the cytoskeletal fraction [2]: caused tubulin polymerization

IC50 [5]: 0.0423 ± 0.0012 µM
Compound: 2-(3-hydroxy-5-methoxyphenyl)-6-pyrrolidin-1-ylquinolin-4-one [Compound 6h]
logGI50 [3]: < −8.00
logTGI [3]: −7.53
logGI50 [4]: −7.52
logLC50 [4]: >−4.00
logTGI [4]: −4.80
effect on tubulin polymerization [1]: inhibited tubulin polymerization in a concentration-dependent manner
logGI50 [6]: −7.27
logTGI [6]: −6.66
logGI50 [7]: −6.96
logLC50 [7]: >−4.00
logTGI [7]: −4.95
logGI50 [8]: −6.58
logLC50 [8]: >−4.00
logTGI [8]: −5.70
logGI50 [9]: < −8.00
logLC50 [9]: −5.41
logTGI [9]: < −8.00
logGI50 [10]: −7.39
logLC50 [10]: >−4.00
logTGI [10]: −4.62
logGI50 [11]: −7.63
logLC50 [11]: >−4.00
logTGI [11]: −4.60
logGI50 [12]: −7.63
logLC50 [12]: −5.19
logTGI [12]: −7.05
logGI50 [13]: −7.21
logLC50 [13]: >−4.00
logTGI [13]: −6.29
logGI50 [14]: −7.61
logLC50 [14]: −6.31
logTGI [14]: −7.18
logGI50 [15]: < −8.00
logLC50 [15]: >−4.00
logTGI [15]: > −4.00
logGI50 [16]: −7.51
logLC50 [16]: >−4.00
logTGI [16]: −6.59
